Laboratory results reported in ChEMBL document CHEMBL1127060 (1993).
Activity calls are given as the source filed them. No cut-off for these calls is given here.

Tests used:
[1] = Agonism at turkey erythrocyte P2Y receptor.; type: functional, Meleagris gallopavo
How it was run: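 Turkey erythrocytes labeled 18–24 h at 37 °C with 2-[3H]myo-inositol in inositol-free DMEM; ghosts made by hypotonic lysis (5 mM Na phosphate pH 7.4, 5 mM MgCl2, 1 mM EGTA). PLC assay: ~175 μg protein ghosts, 1 μM GTPγS, Hepes pH 7.0 medium with 424 μM CaCl2, 2 mM EGTA; 5 min, 30 °C; total [3H]inositol phosphates by anion exchange; K0.5 averaged from 3–8 curves.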

Cavia porcellus [2] = species on record: Cavia porcellus; test: Tested for contraction of guinea pig isolated urinary bladder detrusor muscle at 37 degree C; 100 times more potent than ATP; type: functional; details: Muscle tissue
Cavia porcellus [3] = species on record: Cavia porcellus; test: Tested for contraction of guinea pig vas deferens at 37 degree C; Significantly more potent than ATP; type: functional
Cavia porcellus [4] = species on record: Cavia porcellus; test: Tested for relaxation of carbachol-contracted guinea pig taenia coli at 37 degree C; Significantly more potent than ATP; type: functional
Oryctolagus cuniculus [5] = species on record: Oryctolagus cuniculus; test: Tested for relaxation of carbachol-contracted rabbit mesenteric artery at 37 degree C; Significantly more potent than 2MeSATP; type: functional
Oryctolagus cuniculus [6] = species on record: Oryctolagus cuniculus; test: Tested for contraction of rabbit saphenous artery produced by 1 uM alpha,beta-MeATP at 37 degree C; type: functional
Oryctolagus cuniculus [7] = species on record: Oryctolagus cuniculus; test: Tested for relaxation of carbachol-contracted rabbit aorta at 37 degree C; Significantly more potent than 2MeSATP; type: functional
Cavia porcellus [8] = species on record: Cavia porcellus; test: Tested for contraction of guinea pig vas deferens at 37 degree C; More potent than or equal to ATP; type: functional
Oryctolagus cuniculus [9] = species on record: Oryctolagus cuniculus; test: Tested for contraction of rabbit saphenous artery produced by 1 uM alpha,beta-MeATP at 37 degree C; Not active; type: functional
Cavia porcellus [10] = species on record: Cavia porcellus; test: Tested for contraction of guinea pig isolated urinary bladder detrusor muscle at 37 degree C; Potency equal to ATP; type: functional; details: Muscle tissue
Cavia porcellus [11] = species on record: Cavia porcellus; test: Tested for contraction of guinea pig isolated urinary bladder detrusor muscle at 37 degree C; Significantly more potent than ATP; type: functional; details: Muscle tissue
Oryctolagus cuniculus [12] = species on record: Oryctolagus cuniculus; test: Tested for relaxation of carbachol-contracted rabbit mesenteric artery at 37 degree C; More potent than or equal to 2MeSATP; type: functional
Oryctolagus cuniculus [13] = species on record: Oryctolagus cuniculus; test: Tested for relaxation of carbachol-contracted rabbit aorta at 37 degree C; More potent than or equal to 2MeSATP; type: functional
Cavia porcellus [14] = species on record: Cavia porcellus; test: Tested for contraction of guinea pig isolated urinary bladder detrusor muscle at 37 degree C; Not active; type: functional; details: Muscle tissue
Cavia porcellus [15] = species on record: Cavia porcellus; test: Tested for contraction of guinea pig vas deferens at 37 degree C; Not active; type: functional
Cavia porcellus [16] = species on record: Cavia porcellus; test: Tested for relaxation of carbachol-contracted guinea pig taenia coli at 37 degree C; Potency equal to ATP; type: functional
Cavia porcellus [17] = species on record: Cavia porcellus; test: Tested for contraction of guinea pig isolated urinary bladder detrusor muscle at 37 degree C; More potent than or equal to ATP; type: functional; details: Muscle tissue
Cavia porcellus [18] = species on record: Cavia porcellus; test: Tested for contraction of guinea pig vas deferens at 37 degree C; Potency equal to ATP; type: functional
Cavia porcellus [19] = species on record: Cavia porcellus; test: Tested for contraction of guinea pig vas deferens at 37 degree C; Less potent than or equal to ATP; type: functional
Oryctolagus cuniculus [20] = species on record: Oryctolagus cuniculus; test: Tested for relaxation of carbachol-contracted rabbit aorta at 37 degree C; More potent or equal to 2MeSATP; type: functional
Oryctolagus cuniculus [21] = species on record: Oryctolagus cuniculus; test: Tested for relaxation of carbachol-contracted rabbit mesenteric artery at 37 degree C; Less potent or equal to 2MeSATP; type: functional
Cavia porcellus [22] = species on record: Cavia porcellus; test: Tested for relaxation of carbachol-contracted guinea pig taenia coli at 37 degree C; Less potent than or equal to ATP; type: functional
Cavia porcellus [23] = species on record: Cavia porcellus; test: Tested for contraction of guinea pig isolated urinary bladder detrusor muscle at 37 degree C; Less potent than or equal to ATP; type: functional; details: Muscle tissue

In the case of `N#CCCCCCCSc1nc(N)c2ncn(C3O[C@H](COP(=O)(O)OP(=O)(O)OP(=O)(O)O)[C@@H](O)[C@H]3O)c2n1` (some centres not stated), the “K 0.5” value [1] is reported as 10 nM, the Relative activity (Cavia porcellus [2]) is reported as “Active” and the Relative activity (Cavia porcellus [3]) is reported as “Active”. For the same compound, the Relative activity (Cavia porcellus [4]) was 8.6, the Relative activity (Oryctolagus cuniculus [5]) was 6.9 and the Relative activity (Oryctolagus cuniculus [6]) was 9.2%. The Relative activity (Oryctolagus cuniculus [7]) was 7.
For `CCCCCCSc1nc(N)c2ncn(C3O[C@H](COP(=O)(O)OP(=O)(O)OP(=O)(O)O)[C@@H](O)[C@H]3O)c2n1` (some centres not stated), the “K 0.5” value [1] was 5 nM, the Relative activity (Cavia porcellus [8]) was “Active” and the Relative activity (Cavia porcellus [4]) was 7.5. The Relative activity (Oryctolagus cuniculus [5]) was 6.7, the Relative activity (Oryctolagus cuniculus [9]) was “inactive” and the Relative activity (Oryctolagus cuniculus [7]) was 6.7. For the same compound, the Relative activity (Cavia porcellus [10]) was “Active”.
In the case of `Nc1nc(SCCc2ccccc2)nc2c1ncn2C1O[C@H](COP(=O)(O)OP(=O)(O)OP(=O)(O)O)[C@@H](O)[C@H]1O` (some centres not stated), the “K 0.5” value [1] is reported as 30 nM, the Relative activity (Cavia porcellus [11]) is reported as “Active” and the Relative activity (Cavia porcellus [3]) is reported as “Active”. For the same compound, the Relative activity (Cavia porcellus [4]) was 7.1, the Relative activity (Oryctolagus cuniculus [5]) was 6.2 and the Relative activity (Oryctolagus cuniculus [9]) was “inactive”. It also gave a Relative activity (Oryctolagus cuniculus [7]) of 6.5.
With `Nc1nc(SC2CCCCC2)nc2c1ncn2C1O[C@H](COP(=O)(O)OP(=O)(O)OP(=O)(O)O)[C@@H](O)[C@H]1O` (some centres not stated) the “K 0.5” value [1] was 24 nM, the Relative activity (Cavia porcellus [8]) was “Active” and the Relative activity (Cavia porcellus [4]) was 8. The Relative activity (Oryctolagus cuniculus [12]) was 5.9, the Relative activity (Oryctolagus cuniculus [9]) was “inactive” and the Relative activity (Oryctolagus cuniculus [13]) was 6.3. The Relative activity (Cavia porcellus [10]) was “Active”.
For `C=CCCCCSc1nc(N)c2ncn(C3O[C@H](COP(=O)(O)O)[C@@H](O)[C@H]3O)c2n1` (some centres not stated), the “K 0.5” value [1] was 328 nM, the Relative activity (Cavia porcellus [14]) was “inactive” and the Relative activity (Cavia porcellus [15]) was “inactive”. For the same compound, the Relative activity (Cavia porcellus [16]) was 5, the Relative activity (Oryctolagus cuniculus [12]) was 6.3 and the Relative activity (Oryctolagus cuniculus [9]) was “inactive”. It also gave a Relative activity (Oryctolagus cuniculus [7]) of 7.
In the case of `C=CCCCCSc1nc(N)c2ncn(C3O[C@H](COP(=O)(O)OP(=O)(O)OP(=O)(O)O)[C@@H](O)[C@H]3O)c2n1` (some centres not stated), the “K 0.5” value [1] is reported as 10 nM, the Relative activity (Cavia porcellus [17]) is reported as “Active” and the Relative activity (Cavia porcellus [18]) is reported as “Active”. For the same compound, the Relative activity (Cavia porcellus [4]) was 7.9, the Relative activity (Oryctolagus cuniculus [5]) was 7 and the Relative activity (Oryctolagus cuniculus [9]) was “inactive”.
For `Nc1ncnc2c1ncn2[C@@H]1O[C@H](COP(=O)(O)OP(=O)(O)O)[C@@H](O)[C@H]1O` [ADENOSINE DIPHOSPHATE], the “K 0.5” value [1] was 8000 nM, the Relative activity (Cavia porcellus [19]) was “Partially active” and the Relative activity (Cavia porcellus [16]) was “Active”. The Relative activity (Oryctolagus cuniculus [9]) was “inactive”, the Relative activity (Oryctolagus cuniculus [20]) was 5.2 and the Relative activity (Oryctolagus cuniculus [21]) was 5.2. The Relative activity (Cavia porcellus [10]) was “Active”.
In the case of `C=CCCCCSc1nc(N)c2ncn(C3O[C@H](COP(=O)(O)OP(=O)(O)O)[C@@H](O)[C@H]3O)c2n1` (some centres not stated), the K 0.5 [1] is reported as 4 nM and the Relative activity (Cavia porcellus [4]) is reported as 8.1.
With `Nc1ccc(CCSc2nc(N)c3ncn([C@@H]4O[C@H](COP(=O)(O)OP(=O)(O)OP(=O)(O)O)[C@@H](O)[C@H]4O)c3n2)cc1` the “K 0.5” value [1] was 1.53 nM.
With `CSc1nc(N)c2ncn([C@@H]3O[C@H](COP(=O)(O)OP(=O)(O)O)[C@@H](O)[C@H]3O)c2n1` the “K 0.5” value [1] was 6 nM, the Relative activity (Oryctolagus cuniculus [5]) was “Active” and the Relative activity (Oryctolagus cuniculus [7]) was “Active”.
With `N#CCCCCCCSc1nc(N)c2ncn(C3O[C@H](COP(=O)(O)O)[C@@H](O)[C@H]3O)c2n1` (some centres not stated) the “K 0.5” value [1] was 37000 nM, the Relative activity (Cavia porcellus [14]) was “inactive” and the Relative activity (Cavia porcellus [15]) was “inactive”. For the same compound, the Relative activity (Cavia porcellus [22]) was 4.4, the Relative activity (Oryctolagus cuniculus [12]) was 6.2 and the Relative activity (Oryctolagus cuniculus [6]) was 4.5%.
With `Nc1nc(SCCc2ccc([N+](=O)[O-])cc2)nc2c1ncn2C1O[C@H](COP(=O)(O)OP(=O)(O)OP(=O)(O)O)[C@@H](O)[C@H]1O` (some centres not stated) the “K 0.5” value [1] was 12 nM, the Relative activity (Cavia porcellus [23]) was “Partially active” and the Relative activity (Cavia porcellus [3]) was “Active”. The Relative activity (Cavia porcellus [4]) was 8, the Relative activity (Oryctolagus cuniculus [5]) was 7 and the Relative activity (Oryctolagus cuniculus [6]) was 2.6%. The Relative activity (Oryctolagus cuniculus [7]) was 6.2.
